Measured values taken from ChEMBL document CHEMBL2311425, “Histone deacetylase (HDAC) inhibitors with a novel connecting unit linker region reveal a selectivity profile for HDAC4 and HDAC5 with improved activity against chemoresistant cancer cells” (J Med Chem, 2013).

Columns and labels:
[1] = system: KYSE-510; assay: Potentiation of 0.75 uM cisplatin-induced toxicity in 0.5 uM cisplatin resistant human KYSE-510 cells at 0.25 uM pretreated for 48 hrs followed by 0.5 uM cisplatin treatment by MTT assay; format: functional
How it was run: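 Cisplatin-resistant Kyse510 CisR (derived by weekly cycles of cisplatin over 24−30 weeks), grown in RPMI 1640 with 10% FCS at 37 °C, 5% CO₂. Test agent added 48 h before cisplatin, then 72 h further incubation. Viability by MTT (read at 544/690 nm) relative to untreated control wells. Combination index by Chou−Talalay method. Mean of three experiments.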

[2] = system: CAL-27; assay: Potentiation of 2.5 uM cisplatin-induced toxicity in 1 uM cisplatin resistant human CAL27 cells at 1.5 uM pretreated for 48 hrs followed by 1 uM cisplatin treatment by MTT assay; format: functional
[3] = system: MDA-MB-231; assay: Potentiation of 10 uM cisplatin-induced toxicity in 1 uM cisplatin resistant human MDA-MB-231 cells at 1.5 uM pretreated for 48 hrs followed by 1 uM cisplatin treatment by MTT assay; format: functional
[4] = system: MDA-MB-231; assay: Potentiation of 10 uM cisplatin-induced toxicity in 1 uM cisplatin resistant human MDA-MB-231 cells at 1 uM pretreated for 48 hrs followed by 1 uM cisplatin treatment by MTT assay; format: functional
[5] = system: MDA-MB-231; assay: Potentiation of 5 uM cisplatin-induced toxicity in 1 uM cisplatin resistant human MDA-MB-231 cells at 1 uM pretreated for 48 hrs followed by 1 uM cisplatin treatment by MTT assay; format: functional
[6] = system: KYSE-510; assay: Potentiation of 0.5 uM cisplatin-induced toxicity in 0.5 uM cisplatin resistant human KYSE-510 cells at 1.5 uM pretreated for 48 hrs followed by 0.5 uM cisplatin treatment by MTT assay; format: functional
[7] = system: KYSE-510; assay: Potentiation of cisplatin-induced toxicity in cisplatin resistant human KYSE-510 cells at 1 uM pretreated for 48 hrs followed by cisplatin treatment by MTT assay; format: functional
How it was run: (§1)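 Resistant sublines pretreated 48 h with 1 μM HDAC inhibitor, then cisplatin over a concentration range for 72 h; MTT viability read at 544/690 nm. Cisplatin IC50 from four-parameter logistic fit of pooled data (≥3 experiments, triplicate); shift factor = IC50 of cisplatin alone divided by IC50 of the combination.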

[8] = system: CAL-27; assay: Potentiation of cisplatin-induced toxicity in cisplatin resistant human CAL27 cells at 1 uM pretreated for 48 hrs followed by cisplatin treatment by MTT assay; format: functional; how it was run: as §1
[9] = target: T1, Histone deacetylase 11 (Homo sapiens, UniProt Q96DB2); assay: Inhibition of human HDAC11 by fluorescence assay
T1 sequence (Q96DB2 whole entry): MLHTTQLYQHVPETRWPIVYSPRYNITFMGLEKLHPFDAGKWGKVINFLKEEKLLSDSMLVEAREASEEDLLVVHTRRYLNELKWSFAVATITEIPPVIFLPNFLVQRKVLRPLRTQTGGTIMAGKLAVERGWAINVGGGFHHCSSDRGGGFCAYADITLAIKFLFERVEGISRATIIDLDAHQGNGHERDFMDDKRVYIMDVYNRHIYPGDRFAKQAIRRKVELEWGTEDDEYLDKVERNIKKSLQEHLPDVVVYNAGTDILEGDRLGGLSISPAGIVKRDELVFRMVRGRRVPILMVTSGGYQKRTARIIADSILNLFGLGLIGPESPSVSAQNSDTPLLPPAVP

[10] = target: Histone deacetylase 4 (Homo sapiens, UniProt P56524); assay: Inhibition of human HDAC4 by fluorescence assay
Sequence of Histone deacetylase 4 (P56524 whole entry): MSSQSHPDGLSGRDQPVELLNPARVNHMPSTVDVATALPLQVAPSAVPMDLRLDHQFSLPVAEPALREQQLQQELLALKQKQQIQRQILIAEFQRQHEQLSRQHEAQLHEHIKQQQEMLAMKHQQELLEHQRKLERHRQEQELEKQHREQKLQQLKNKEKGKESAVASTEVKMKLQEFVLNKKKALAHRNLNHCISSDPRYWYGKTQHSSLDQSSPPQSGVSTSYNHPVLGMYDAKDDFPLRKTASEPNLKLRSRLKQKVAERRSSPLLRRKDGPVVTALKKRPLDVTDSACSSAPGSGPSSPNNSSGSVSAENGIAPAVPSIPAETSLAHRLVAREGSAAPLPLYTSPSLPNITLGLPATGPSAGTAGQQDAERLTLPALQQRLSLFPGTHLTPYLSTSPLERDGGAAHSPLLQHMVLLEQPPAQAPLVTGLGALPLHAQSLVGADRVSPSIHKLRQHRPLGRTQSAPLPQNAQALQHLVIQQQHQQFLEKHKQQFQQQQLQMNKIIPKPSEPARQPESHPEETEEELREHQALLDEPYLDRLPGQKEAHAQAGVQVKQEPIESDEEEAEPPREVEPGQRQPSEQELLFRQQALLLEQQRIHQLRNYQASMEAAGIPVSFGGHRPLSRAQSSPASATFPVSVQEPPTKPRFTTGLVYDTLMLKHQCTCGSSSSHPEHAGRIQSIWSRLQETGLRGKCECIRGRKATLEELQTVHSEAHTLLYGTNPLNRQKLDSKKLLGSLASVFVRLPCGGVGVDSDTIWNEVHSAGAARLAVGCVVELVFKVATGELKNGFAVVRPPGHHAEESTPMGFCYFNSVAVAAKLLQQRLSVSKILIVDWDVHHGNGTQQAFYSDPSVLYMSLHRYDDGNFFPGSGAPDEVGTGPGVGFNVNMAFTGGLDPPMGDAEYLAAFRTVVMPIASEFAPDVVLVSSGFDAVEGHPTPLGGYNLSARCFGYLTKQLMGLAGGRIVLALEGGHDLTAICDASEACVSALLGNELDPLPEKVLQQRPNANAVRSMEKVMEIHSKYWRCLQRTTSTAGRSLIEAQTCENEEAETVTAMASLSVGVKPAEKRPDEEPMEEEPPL

[11] = target: Histone deacetylase 2 (Homo sapiens, UniProt Q92769); assay: Inhibition of human HDAC2 by fluorescence assay
Sequence of Histone deacetylase 2 (Q92769 whole entry): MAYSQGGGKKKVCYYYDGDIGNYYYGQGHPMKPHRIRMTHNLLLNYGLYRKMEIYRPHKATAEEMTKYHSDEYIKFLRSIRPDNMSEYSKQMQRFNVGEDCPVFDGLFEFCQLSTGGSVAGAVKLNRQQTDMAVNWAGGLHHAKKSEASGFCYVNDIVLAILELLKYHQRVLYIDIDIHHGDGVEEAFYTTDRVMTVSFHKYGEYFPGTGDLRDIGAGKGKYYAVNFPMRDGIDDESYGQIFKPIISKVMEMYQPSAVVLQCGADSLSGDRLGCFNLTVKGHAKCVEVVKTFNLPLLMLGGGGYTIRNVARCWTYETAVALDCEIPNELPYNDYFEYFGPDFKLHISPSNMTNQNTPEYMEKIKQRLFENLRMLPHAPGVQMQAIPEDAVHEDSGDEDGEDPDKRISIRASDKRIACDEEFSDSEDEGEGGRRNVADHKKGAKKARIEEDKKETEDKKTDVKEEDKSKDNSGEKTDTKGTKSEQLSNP

[12] = target: Histone deacetylase; assay: Inhibition of HDAC in cisplatin resistant human KYSE-510 cells after 18 hrs by fluorescence assay; format: cell-based
[13] = target: Histone deacetylase; assay: Inhibition of HDAC in cisplatin sensitive human MDA-MB-231 cells after 18 hrs by fluorescence assay; format: cell-based
[14] = system: MDA-MB-231; assay: Cytotoxicity against cisplatin sensitive human MDA-MB-231 cells after 72 hrs by MTT assay; format: functional, cell-based
How it was run: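 MDA-MB-231 (parental), 10 000 cells/well, in DMEM with 15% FCS at 37 °C, 5% CO2. Compounds added 24 h after seeding for 72 h. MTT (5 mg/mL in PBS) was added, formazan dissolved in DMSO, absorbance read at 544 and 690 nm. IC50 from four-parameter logistic fit of ≥3 experiments in triplicate.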

[15] = system: KYSE-510; assay: Potentiation of 8 uM cisplatin-induced toxicity in 0.5 uM cisplatin resistant human KYSE-510 cells at 0.5 uM pretreated for 48 hrs followed by 0.5 uM cisplatin treatment by MTT assay; format: functional
[16] = system: MDA-MB-231; assay: Potentiation of […] cisplatin-induced toxicity in 1 uM cisplatin resistant human MDA-MB-231 cells at 1 uM pretreated for 48 hrs followed by 1 uM cisplatin treatment by MTT assay; format: functional
[17] = system: A2780; assay: Potentiation of 10 uM cisplatin-induced toxicity in 5 uM cisplatin resistant human A2780 cells at 0.25 uM pretreated for 48 hrs followed by 5 uM cisplatin treatment by MTT assay; format: functional
[18] = system: MDA-MB-231; assay: Potentiation of 40 uM cisplatin-induced toxicity in 1 uM cisplatin resistant human MDA-MB-231 cells at 1 uM pretreated for 48 hrs followed by 1 uM cisplatin treatment by MTT assay; format: functional
[19] = system: A2780; assay: Potentiation of 8 uM cisplatin-induced toxicity in 5 uM cisplatin resistant human A2780 cells at 1.5 uM pretreated for 48 hrs followed by 5 uM cisplatin treatment by MTT assay; format: functional
[20] = system: A2780; assay: Potentiation of 8 uM cisplatin-induced toxicity in 5 uM cisplatin resistant human A2780 cells at 1 uM pretreated for 48 hrs followed by 5 uM cisplatin treatment by MTT assay; format: functional
[21] = system: KYSE-510; assay: Potentiation of 1 uM cisplatin-induced toxicity in 0.5 uM cisplatin resistant human KYSE-510 cells at 0.5 uM pretreated for 48 hrs followed by 0.5 uM cisplatin treatment by MTT assay; format: functional
[22] = system: CAL-27; assay: Potentiation of 5 uM cisplatin-induced toxicity in 1 uM cisplatin resistant human CAL27 cells at 1.5 uM pretreated for 48 hrs followed by 1 uM cisplatin treatment by MTT assay; format: functional
[23] = system: CAL-27; assay: Potentiation of 5 uM cisplatin-induced toxicity in 1 uM cisplatin resistant human CAL27 cells at 0.25 uM pretreated for 48 hrs followed by 1 uM cisplatin treatment by MTT assay; format: functional
[24] = system: MDA-MB-231; assay: Potentiation of 25 uM cisplatin-induced toxicity in 1 uM cisplatin resistant human MDA-MB-231 cells at 1.5 uM pretreated for 48 hrs followed by 1 uM cisplatin treatment by MTT assay; format: functional

Compound: Cc1cc(C)cc(C(=O)NOCCCCCC(=O)NO)c1
- Activity [1]: Dose-dependent effect
- fractional inhibitory concentration index (FICI) [1]: 0.1
- Activity [2]: Dose-dependent effect
- fractional inhibitory concentration index (FICI) [2]: 0.34
- Activity [3]: Dose-dependent effect
- fractional inhibitory concentration index (FICI) [3]: 0.79
- Activity [4]: Dose-dependent effect
- fractional inhibitory concentration index (FICI) [4]: 0.85
- Activity [5]: Dose-dependent effect
- Activity [6]: Dose-dependent effect
- fractional inhibitory concentration index (FICI) [6]: 0.06
- Activity [7]: Dose-dependent effect
- fold change (FC) [7]: 18.8
- Activity [8]: Dose-dependent effect
- fold change (FC) [8]: 21.6
- IC50 [9]: 0.852 µM
- IC50 [10]: 0.0119 µM
- IC50 [11]: 0.881 µM
- IC50 [12]: 0.35 µM
- IC50 [13]: 0.46 µM
- Activity [14]: Dose-dependent effect
- IC50 ([14]; MDA-MB-231, 72 h): 1.37 µM
- Activity [15]: Dose-dependent effect
- fractional inhibitory concentration index (FICI) [15]: 0.16
- Activity [16]: Dose-dependent effect
- fractional inhibitory concentration index (FICI) [16]: 0.75
- Activity [17]: Dose-dependent effect
- fractional inhibitory concentration index (FICI) [17]: 0.78
- Activity [18]: Dose-dependent effect
- fractional inhibitory concentration index (FICI) [18]: 0.78
- Activity [19]: Dose-dependent effect
- fractional inhibitory concentration index (FICI) [19]: 0.74
- Activity [20]: Dose-dependent effect
- fractional inhibitory concentration index (FICI) [20]: 0.59
- Activity [21]: Dose-dependent effect
- fractional inhibitory concentration index (FICI) [21]: 0.08
- Activity [22]: Dose-dependent effect
- fractional inhibitory concentration index (FICI) [22]: 0.22
- Activity [23]: Dose-dependent effect
- Activity [24]: Dose-dependent effect
- fractional inhibitory concentration index (FICI) [24]: 0.73
